Reference: PubChem BioAssay AID504383 (The Scripps Research Institute Molecular Screening Center, 2011)
Among all 2,500 compounds or so, about 1,200 (48%) were called active. The set was probably picked from earlier hits. Some of the results follow. A number with no mark means an inactive call.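 The calls were made as follows: active = mean activation above the low control average plus 3 SD, as set in the primary screen (cut at about 12% in these data); inactive = the rest.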

The compounds below were run against Troponin I, cardiac muscle (Homo sapiens) + Troponin T, cardiac muscle (Homo sapiens) + Troponin C, slow skeletal and cardiac muscles (Homo sapiens) (UniProt P19429+P45379+P63316) (assay: calcium sensitizers of cardiac thin filaments – biochemical, IANBD-TnC fluorescence, triplicate, confirmation (AID 504383;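 also: 0% = DMSO at 0.472 mM calcium and 100% = DMSO at 2.9 mM calcium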)). Settings: IANBD-labeled cardiac RTF, Ca2+ sensitivity fluorescence; at 7.2 µM; stronger effect = higher value; scaled from EC20 to saturating calcium; tested at EC20 calcium, 0.472 mM.
Summary of the method: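 Test system: labelled regulated thin filament protein complex. Dosing: single nominal compound dose of 7.2 µM. Benchmarks: EC20 and EC100 calcium wells. Read-out basis: fluorescence gain scaled between EC20 and EC100 calcium controls. Probe or stimulus: submaximal calcium at 0.472 mM (EC20). Technique: fluorescence. Times: 15 min compound exposure, 25 °C.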

Compound	activation
CCOC(=O)N1CCC(Nc2cccc(SC)c2)CC1	246% (active)
S=C(Nc1ccc(N2CCOCC2)cc1)Nc1ccc2nc(-c3ccco3)c(-c3ccco3)nc2c1	43.1% (active)
CCN(CC(=O)N1CCCC1)S(=O)(=O)c1ccc(OC)cc1	262% (active)
NS(=O)(=O)c1ccc(N2N=C(c3ccccc3)CC2c2ccccc2)cc1 (stereo unspecified)	31% (active)
CCOCCCNc1ccc(-c2ccccc2)nn1	8.24%
COc1cc(/C=C/C(=O)/C=C(O)/C=C/c2ccc(O)c(OC)c2)ccc1O	287% (active)
CCN1C/C(=C/c2ccc(N3CCOCC3)cc2)C(=O)/C(=C/c2ccc(N3CCOCC3)cc2)C1	4.14%
O=C(CCc1nc2sc3c(c2c(=O)[nH]1)CCCC3)Nc1ccccc1Cl	84.3% (active)
Cc1cc(C)n2nc(SCC(=O)N(C)Cc3ccccc3)nc2n1	-3.59%
Cc1cc(=O)oc2c3c(cc(OCC(=O)NCc4ccccn4)c12)OC(C)(C)CC3	2.15%
Cc1ncn(C23CC4CC(CC(C4)C2)C3)n1	4.82%
O=C(N/N=C/c1ccc([N+](=O)[O-])cc1)c1cc(-c2ccc3c(c2)OCO3)n[nH]1	0.5%
O=C(O)C1CCCCC1C(=O)Nc1ccc(-c2ccccc2)cc1 (stereo unspecified)	8.12%
CC1=C(C)CC(C(=O)NNC(=O)c2cccc(Cl)c2)C(C(=O)O)C1 (stereo unspecified)	10.7%
COc1ccc(OC)c(C2C3CN(C(C)C)CC=C3C(C#N)=C(N)C2(C#N)C#N)c1 (stereo unspecified)	17.8% (active)
Cc1cc(C=O)c(C)n1-c1ccc(Oc2ccc([N+](=O)[O-])cn2)cc1	4.85%
O=C(N/N=C/c1c(O)n(-c2ccc(Cl)cn2)c(=O)c2ccccc12)c1ccncc1	14.8% (active)
CCOCCCNS(=O)(=O)c1ccc(NC(=O)c2ccc(OC)c([N+](=O)[O-])c2)cc1	9.02%
Cc1nnc(NC(=O)CS(=O)(=O)Cc2ccccc2)s1	5.16%
COCCN=c1scc(-c2cc(OC)c(OC)c(OC)c2)n1/N=C/c1c(C)[nH]c2ccccc12	72.2% (active)
O=C(COC(=O)Cn1cnc2ccccc21)Nc1cccc2c1C(=O)c1ccccc1C2=O	25.4% (active)

Compound	activation
CC(NC(=O)COc1ccc(N(C)S(=O)(=O)c2ccccc2)cc1)c1ccccc1 (stereo unspecified)	8.81%
CC1(C)c2[nH]c3ccccc3c2C[C@H]2C(=O)N(Cc3ccc(F)cc3)C(=O)N21	6.36%
Cc1ccc(C(C)NC(=O)c2cccs2)cc1C (stereo unspecified)	480% (active)
COc1ccc(N/C=C2\C(=O)CCc3c2oc2cc(Cl)c(O)c(Cl)c32)cc1	47.7% (active)
Cc1cccc2cc3c(N)c(C(=O)N4CCc5ccccc54)sc3nc12	7.08%
Oc1cccc(Nc2nc(O)c(/C=C3\C=Nc4ccccc43)s2)c1	127% (active)
COCCn1c(SCC(=O)Nc2ccc(NC(=O)c3ccco3)c(OC)c2)nc2ccccc2c1=O	14.4% (active)
COC(=O)CN(c1cc(OC)ccc1OC)S(=O)(=O)c1ccc(OC)c(OC)c1	14.6% (active)
O=C(O)c1cc(-c2ccc(/C=C3/SC(=S)N(Cc4ccccc4)C3=O)o2)ccc1Cl	5.81%
Cn1cc(/C=C/c2cc[n+](C)cc2)c2cc(F)ccc21	6.92%
CCc1cc[n+](-c2nc([O-])sc2C=O)cc1	14.1% (active)
CCc1cc(=O)n2c([nH]c3ccccc32)c1C#N	3.83%
COc1ccc(OC)c(C2=C/C(=C/c3ccccn3)C(=O)O2)c1	6.12%
COc1ccccc1C(=O)Nc1nnn(C)n1	10%
CC1CCN(S(=O)(=O)c2ccc(N=NC3=C(O)CC(C)(C)CC3=O)cc2)CC1	11.9% (active)
O=c1ccc2cc3c4c(c2o1)CCCN4CCC3	33.6% (active)
Cc1ccc(N/C=C2/Sc3ccccc3NC2=O)cc1	9.19%
Cc1ccc(-n2nnnc2-c2cnc3cc4c(cc3c2C)OCO4)cc1	4.93%
CC(=O)Nc1ccc(N2C(=O)CSC2c2ccc(F)cc2)cc1 (stereo unspecified)	81.7% (active)
CC(=O)C1=C(O)CCCC1=NCc1nc2ccccc2[nH]1	2.38%
O=C1CCC/C(=N/NC(=O)c2sc3ccccc3c2Cl)C1	7.01%

Compound	activation
COc1ccc(/C=C2\Oc3cc(OC(=O)N4CCOCC4)ccc3C2=O)c(OC)c1	19.2% (active)
COc1ccc(N2CC(C(=O)Nc3nc(-c4ccccc4)c(C(C)=O)s3)CC2=O)c(OC)c1 (stereo unspecified)	12.4% (active)
Cc1ccsc1C1C=C(c2cccc(Br)c2)Nc2ncnn21 (stereo unspecified)	1.58%
Cc1ccnc(N/C=C(\C#N)c2nc(-c3cccc(Br)c3)cs2)c1	27.5% (active)
COc1cc(/C=C2\SC(=Nc3ccc(Cl)c(C(=O)O)c3)NC2=O)c(Br)c(Br)c1O	54% (active)
COc1ccccc1NS(=O)(=O)c1cc(NC(=O)c2cc3ccccc3oc2=O)ccc1C	72.6% (active)
Cc1cccc(/C=N/n2c(-c3ccncc3)n[nH]c2=S)c1	39.4% (active)
Cc1ccc(CNC(=O)CCn2cc(-c3ccc(C)cc3)nc2-c2ccncc2)cc1	57.1% (active)
CCn1c(O)c(/C=N/NC(=O)c2ccncc2)c(=O)n(CC)c1=S	10.1%
COc1ccc(C2C(C(=O)c3cccs3)=C(O)C(=O)N2c2nnc(C)s2)cc1OC (stereo unspecified)	7.86%
N#C/C(=C\N1CCN(Cc2ccc3c(c2)OCO3)CC1)c1nc2ccccc2s1	17.4% (active)
COc1ccccc1N1C(=O)c2cccc3c(N(C)CCO)ccc(c23)C1=O	7.87%
COc1cccc2cc(-c3nc(-c4cccs4)cs3)c(=O)oc12	3.53%
CC(C)(C)c1ccc(C(=O)Nc2cccc3ncccc23)cc1	10.2%
Cc1ccc(C(=O)NN2C(=O)/C(=C/c3cccn3C)SC2=S)cc1	25.1% (active)
Cc1ccccc1-n1nnnc1SCC(C)C	103% (active)
Cc1ccc([N+](=O)[O-])c(OCCCN2C(=O)NC(C)(C)C2=O)c1	11%
N#Cc1cccc(NC(=S)Nc2ccccc2)c1	6.24%
CN1CCS/C1=C/C=C1/SC(=S)N(Cc2ccccc2)C1=O	2.39%
